Measurements collected from several papers.
Protocols differ between the studies behind these lines.
ACVR1: Activin receptor type-1 (ACVR1, Homo sapiens, UniProt Q04771)
PLA2G5: Phospholipase A2 group V (PLA2G5, Homo sapiens, UniProt P39877)
CDK9 with cyclin T1: Cyclin-dependent kinase 9, with cyclin T1 (CDK9, Homo sapiens, UniProt P50750)
CXCR4: C-X-C chemokine receptor type 4 (CXCR4, Homo sapiens, UniProt P61073)
MDH2: Malate dehydrogenase, mitochondrial (MDH2, Sus scrofa, UniProt P00346)
SRC: Proto-oncogene tyrosine-protein kinase Src (SRC, Homo sapiens, UniProt P12931)
CYP2C9: Cytochrome P450 2C9 (CYP2C9, Homo sapiens, UniProt P11712)
NTRK3: NT-3 growth factor receptor (NTRK3, Homo sapiens, UniProt Q16288)

`CC(C)=CCC/C(C)=C/Cc1ccc[n+](CC(P(=O)([O-])O)P(=O)(O)O)c1` (stereo not drawn) has an IC50 of 10 µM (Geranylgeranyl pyrophosphate synthase (GGPS1, Homo sapiens, UniProt O95749); enzyme activity; inhibitor).
With `CCN(CC)CCOc1ccc2c(c1)C(=O)c1cc(OCCN(CC)CC)ccc1-2` the IC50 was 0.0646 µM (Acetylcholinesterase (ACHE, Homo sapiens, UniProt P22303); enzyme activity; inhibitor).
For `CC(C)(C)n1nc(-c2ccc3nc(OC4CC4)ccc3c2)c(C(N)=O)c1N`, the IC50 was over 10 µM (ACVR1; cell-free assay).
`O=C(O)/C=C/c1ccc(O)cc1` has an IC50 of 55.1 µM (PLA2G5; enzyme activity; inhibitor; Ellman).
For `CC(C)(C)n1nc(-c2cnc3cc(OC4CC4)ccc3c2)c(C(N)=O)c1N`, the IC50 was over 10 µM (ACVR1; cell-free assay).
For `O=c1cc(-c2ccc3c(c2)OCO3)oc2c1ccc1occc12`, the IC50 was 31.4 µM (CDK9 with cyclin T1; enzyme activity; inhibitor; ADP detection).
`CCS(=O)(=O)c1ncc(N(Cc2ccco2)Cc2ccco2)c(C(=O)Nc2c(C)cccc2C)n1` has an IC50 of 13 µM (CXCR4; β-arrestin recruitment; antagonist).
The IC50 of `Nc1ccc(S(=O)(=O)Nc2ccc(-c3nc4cc(NS(=O)(=O)c5ccc(N)cc5)ccc4o3)cc2)cc1` is reported as over 62.5 µM (MDH2; enzyme activity; inhibitor).
`Cc1cccc(C)c1NC(=O)c1nc(S(C)(=O)=O)ncc1N(Cc1ccccc1)Cc1ccco1` has an IC50 of 316 µM (CXCR4; β-arrestin recruitment; antagonist).
`CCN1CCN(Cc2ccc(NC(=O)c3ccc(C)c(NC(=O)c4cncc(I)c4)c3)cc2C(F)(F)F)CC1` gave an IC50 of 0.578 µM (Ephrin type-A receptor 2 (EPHA2, Homo sapiens, UniProt P29317); enzyme activity; inhibitor; ADP detection).
`Cc1noc(C)c1CN(C(=O)CCc1nc(Cc2ccccc2)no1)c1ccccc1` has an IC50 of 200 µM (CXCR4; β-arrestin recruitment).
With `O=S(=O)(Nc1ccc(-c2nc3cc(NS(=O)(=O)c4cccc(C(F)(F)F)c4)ccc3o2)cc1)c1cccc(C(F)(F)F)c1` the IC50 was over 62.5 µM (MDH2; enzyme activity; inhibitor).
With `CCS(=O)(=O)c1ncc(N(Cc2ccccc2)Cc2ccco2)c(C(=O)Nc2ccc(C)cc2)n1` the IC50 was 25 µM (CXCR4; β-arrestin recruitment; antagonist).
The IC50 of `COc1ccc(S(=O)(=O)Nc2ccc3oc(-c4ccc(NS(=O)(=O)c5cc(F)ccc5OC)cc4)nc3c2)cc1` is reported as over 62.5 µM (MDH2; enzyme activity; inhibitor).
With `COc1ccc2c(Oc3ccc4c(C(=O)Nc5ccccc5N)cccc4c3)ccnc2c1` the IC50 was over 0.5 µM (SRC; enzyme activity; inhibitor).
For `O=C(O)/C=C\C(=O)Nc1ccc(S(=O)(=O)Nc2ncccn2)cc1`, the IC50 was 54.6 µM (Dipeptidyl peptidase 4 (DPP4, Homo sapiens, UniProt P27487); enzyme activity; inhibitor; fluorescence).
The IC50 of `O=C(O)c1cc(O)c(O)c(O)c1` is reported as 9.79 µM (PLA2G5; enzyme activity; inhibitor; Ellman).
For `OCc1cc(C(O)CNCCCCCCOCCCCc2ccccc2)ccc1O` (stereo not drawn), the IC50 was 38.3 µM (CXCR4; calcium signal; antagonist).
With `COC(=O)C1CCN(C(=O)c2ccc(N(Cc3ccccc3)Cc3cnc4nc(N)nc(N)c4n3)cc2)CC1` the IC50 was 0.316 µM (CYP2C9; enzyme activity; inhibitor; luciferase).
For `Cc1ccc(S(=O)(=O)Nc2ccc(-c3nc4ccc(NS(=O)(=O)c5ccc(C)cc5)cc4[nH]3)cc2)cc1`, the IC50 was over 62.5 µM (MDH2; enzyme activity; inhibitor).
The IC50 of `COc1ccc(-c2nn3c(C)nnc3s2)cc1` is reported as over 100 µM (DNA dC->dU-editing enzyme APOBEC-3A (Homo sapiens, UniProt P31941); enzyme activity; inhibitor).
`COc1ccc(S(=O)(=O)Nc2ccc3oc(-c4ccc(NC(=O)C5CCN(C(C)=O)CC5)cc4)nc3c2)cc1` has an IC50 of over 62.5 µM (MDH2; enzyme activity; inhibitor).
With `Nc1ncnc2c1c(Cc1cccc3ccccc13)nn2CC1CCNCC1` the IC50 was over 20 µM (SRC; enzyme activity; inhibitor).
With `CC(C)NCCCC[C@H](NC(=O)[C@H]1CCC(=O)N[C@@H](Cc2ccccc2)C(=O)N[C@@H](Cc2ccc(O)cc2)C(=O)N[C@@H](CCCCNC(C)C)C(=O)N[C@H](CCCNC(=N)N)C(=O)N[C@@H](Cc2ccc3ccccc3c2)C(=O)NCC(=O)N1)C(N)=O` the IC50 was 0.0248 µM (CXCR4; ligand displacement; radioligand).
The IC50 of `O=C(O)c1cccc(SCc2cccc(Nc3ncc4c(-c5ccc(N6CCOCC6)cc5)[nH]nc4n3)c2)c1` is reported as over 200 µM (Cyclin-dependent kinase 1, with cyclin B (CDK1, Homo sapiens, UniProt P06493); enzyme activity; inhibitor).
The IC50 of `Cc1ccc(S(=O)(=O)Nc2ccc(-c3nc4cc(NS(=O)(=O)c5ccc(C)cc5)ccc4o3)cc2)cc1` is reported as over 62.5 µM (MDH2; enzyme activity; inhibitor).
For `C=CC(=O)Nc1ccc(N2CCC[C@@H](Nc3ncc(Cl)c(-c4c[nH]c5ccccc45)n3)C2)c(F)c1`, the IC50 was 0.436 µM (CDK9 with cyclin T1; enzyme activity; inhibitor; FRET).
With `Cc1cnc(-c2ccc(-c3ccc(NC(=O)Nc4c(F)cc(F)cc4F)cc3F)c3c2C(=O)NC3)[nH]1` the IC50 was 0.0004 µM (SRC; enzyme activity; inhibitor).
For `CNC(=O)c1cc2c(Oc3ccc(NC(=O)C4(C(=O)Nc5ccc(F)cc5)CC4)cc3)ccnc2cc1OC`, the IC50 was 0.003 µM (Tyrosine-protein kinase Mer (MERTK, Homo sapiens, UniProt Q12866); enzyme activity; inhibitor; TR-FRET).
`Cc1n[nH]c2nncnc12` has an IC50 of about 700 µM (deoD (Escherichia coli, UniProt P0ABP8); enzyme activity; inhibitor; pH 7).
`[Na+].[Na+].[Na+].[O]=[V]([O-])([O-])[O-]` gave an IC50 of 4.4 µM (Tyrosine-protein phosphatase non-receptor type 6 (PTPN6, Homo sapiens, UniProt P29350); enzyme activity; inhibitor; absorbance).
For `CC(=O)c1ccc(/N=N/c2cc(/C=C/C(=O)O)ccc2O)cc1`, the IC50 was 42.5 µM (PLA2G5; enzyme activity; inhibitor; Ellman).
The IC50 of `COc1c(C(=O)/C=C(\O)c2ccccc2)ccc2occc12` is reported as over 100 µM (CDK9 with cyclin T1; enzyme activity; inhibitor; ADP detection).
`CCn1c(COC(=O)c2ccccc2NC(=O)c2ccco2)nc2cc(S(=O)(=O)N(C)C)ccc21` has an IC50 of 63 µM (CXCR4; β-arrestin recruitment; antagonist).
`Nc1nc(N)c2nc(CNc3cccc4ccccc34)cnc2n1` gave an IC50 of 11 µM (CYP2C9; enzyme activity; inhibitor; luciferase).
`Cc1ccc(CN(Cc2ccco2)c2cnc(S(C)(=O)=O)nc2C(=O)Nc2ccc(C)cc2)cc1` gave an IC50 of 25 µM (CXCR4; β-arrestin recruitment; antagonist).
`CC(=O)c1cccc(N=Nc2c(C(=O)O)cc(O)c(O)c2O)c1` has an IC50 of 8.47 µM (PLA2G5; enzyme activity; inhibitor; Ellman).
`CCn1ncc2c1-c1cnc(N)c(c1)O[C@H](C)c1cc(F)ccc1-c1nn(C)nc1C2` has an IC50 of 0.154 µM (NTRK3; enzyme activity; inhibitor; radiometric).
With `COc1ccccc1S(=O)(=O)Nc1ccc(-c2nc3cc(NS(=O)(=O)c4ccccc4OC)ccc3o2)cc1` the IC50 was over 62.5 µM (MDH2; enzyme activity; inhibitor).
For `C[C@@H](N)COc1ccc(-c2cnc3ccc(N[C@H](C)c4cccc(F)c4)nn23)cc1`, the IC50 was 0.0042 µM (NTRK3; enzyme activity; inhibitor).
With `CN1CCN(c2ccc(Nc3ncc4cc(C#N)c(=O)n(C5CCCC5)c4n3)cc2)CC1` the IC50 was 7.41 µM (Cyclin-dependent kinase 1, with cyclin A (CDK1, Homo sapiens, UniProt P06493); enzyme activity; inhibitor).
With `COc1c(Br)cccc1C(=O)Nc1ccc(Sc2nc3ccccc3s2)cc1` the IC50 was over 62.5 µM (MDH2; enzyme activity; inhibitor).
